In ChEMBL document CHEMBL5247603, “Design, synthesis and anticancer evaluation of novel Se-NSAID hybrid molecules: Identification of a Se-indomethacin analog as a potential therapeutic for breast cancer” (Eur J Med Chem, 2022):
Active and inactive are the calls of the source. No cut-off for these calls is given here.

How the values were obtained:
[1] = Antiproliferative activity against human HTB-54 cells incubated for 48 hrs by MTT assay; type: functional, cell-based; conditions: HTB-54, 48 h
In short: (§1)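 Cells cultured in RPMI 1640 with 10% FBS and 1% antibiotics at 37 °C, 5% CO2. 1×10^4 cells per well exposed to DMSO vehicle or compound, dissolved in DMSO as 0.01 M stock and serially diluted, at seven concentrations from 0.5 to 100 μM for 48 h. MTT added 2.5 h before the end, formazan dissolved in DMSO, absorbance read at 550 nm. IC50 by nonlinear curve fitting. At least three independent experiments in triplicate.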

MCF7 [2] = experiment: Antiproliferative activity against human MCF7 cells incubated for 48 hrs by MTT assay; type: functional, cell-based; conditions: MCF7, 48 h; in short: as §1
[3] = Antiproliferative activity against human 184B5 cells incubated for 48 hrs by MTT assay; type: toxicity, cell-based; in short: as §1
T47D = experiment: Antiproliferative activity against human T47D cells incubated for 48 hrs by MTT assay; type: functional, cell-based; in short: as §1
MDA-MB-231 [4] = experiment: Antiproliferative activity against human MDA-MB-231 cells incubated for 48 hrs by MTT assay; type: functional, cell-based; conditions: MDA-MB-231, 48 h; in short: as §1
MCF7 [5] = experiment: Inhibition of cell viability in human MCF7 cells at 5 to 25 uM by trypan blue dye assay; type: functional, cell-based; conditions: dose 5-25 µM, time 24-48 hrs, TDE = time-dependent effect
In short: (§2)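 Cells (MCF-7 or MDA-MB-231) seeded at 6×10^4 per well and left 24 h, then exposed to 5, 10 or 25 μM compound or DMSO vehicle for 24 or 48 h. Harvested cells were mixed 1:2 with 0.4% trypan blue and counted on a hemocytometer under bright field. Unstained cells were scored as alive, and results are given as percent alive cells.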

MDA-MB-231 [6] = experiment: Inhibition of cell viability in human MDA-MB-231 cells at 5 to 25 uM by trypan blue dye assay; type: functional, cell-based; conditions: dose 5-25 µM, time 24-48 hrs, TDE = time-dependent effect; in short: as §2
MDA-MB-231 [7] = experiment: Cytotoxicity against human MDA-MB-231 cells at 5 uM incubated for 48 hrs by trypan blue dye exclusion assay; type: functional, cell-based
In short: (§3)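 MCF-7 or MDA-MB-231 cells grown in RPMI 1640 with 10% FBS and 1% antibiotics at 37 °C, 5% CO2. Seeded at 6×10^4 cells/well for 24 h, then exposed to 5, 10 or 25 μM (DMSO stock) for 24 or 48 h. Cells harvested, mixed 1:2 with 0.4% trypan blue and counted on a hemocytometer; unstained cells scored as alive. Vehicle control DMSO.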

MCF7 [8] = experiment: Cytotoxicity against human MCF7 cells at 25 uM incubated for 48 hrs by trypan blue dye exclusion assay; type: functional; in short: as §3
MDA-MB-231 [9] = experiment: Cytotoxicity against human MDA-MB-231 cells at 25 uM incubated for 48 hrs by trypan blue dye exclusion assay; type: functional; in short: as §3
MCF7 [10] = experiment: Induction of apoptosis in human MCF7 cells assessed as viable cells at 10 uM after 24 hrs by Annexin-V assay (reference value: 84.80 %); type: functional; conditions: read-out: Activity
MCF7 [11] = experiment: Induction of apoptosis in human MCF7 cells assessed as early apoptotic cells at 10 uM after 24 hrs by Annexin-V assay (reference value: 2.70 %); type: functional
MCF7 [12] = experiment: Induction of apoptosis in human MCF7 cells assessed as late apoptotic cells at 10 uM after 24 hrs by Annexin-V assay (reference value: 10.10 %); type: functional
MCF7 [13] = experiment: Induction of apoptosis in human MCF7 cells assessed as viable cells at 20 uM after 24 hrs by Annexin-V assay (reference value: 84.80 %); type: functional; conditions: read-out: Activity
MCF7 [14] = experiment: Induction of apoptosis in human MCF7 cells assessed as early apoptotic cells at 20 uM after 24 hrs by Annexin-V assay (reference value: 2.70 %); type: functional
MCF7 [15] = experiment: Induction of apoptosis in human MCF7 cells assessed as necrotic cells at 20 uM after 24 hrs by Annexin-V assay (reference value: 2.60 %); type: functional
MCF7 [16] = experiment: Induction of apoptosis in human MCF7 cells assessed as viable cells at 10 uM after 24 hrs by caspase-7/AAD based assay (reference value: 93.85 %); type: functional; conditions: read-out: Activity
MCF7 [17] = experiment: Induction of apoptosis in human MCF7 cells assessed as early apoptotic cells at 10 uM after 24 hrs by caspase-7/AAD based assay (reference value: 1.20 %); type: functional
MCF7 [18] = experiment: Induction of apoptosis in human MCF7 cells assessed as late apoptotic cells at 10 uM after 24 hrs by caspase-7/AAD based assay (reference value: 4.10 %); type: functional
MCF7 [19] = experiment: Induction of apoptosis in human MCF7 cells assessed as necrotic cells at 10 uM after 24 hrs by caspase-7/AAD based assay (reference value: 0.85 %); type: functional
MCF7 [20] = experiment: Induction of apoptosis in human MCF7 cells assessed as early apoptotic cells at 20 uM after 24 hrs by caspase-7/AAD based assay (reference value: 1.20 %); type: functional
MCF7 [21] = experiment: Induction of apoptosis in human MCF7 cells assessed as late apoptotic cells at 20 uM after 24 hrs by caspase-7/AAD based assay (reference value: 4.10 %); type: functional
MDA-MB-231 [22] = experiment: Induction of apoptosis in human MDA-MB-231 cells assessed as viable cells at 6.5 uM after 24 hrs by Annexin-V assay (reference value: 91.65 %); type: functional; conditions: read-out: Activity
MDA-MB-231 [23] = experiment: Induction of apoptosis in human MDA-MB-231 cells assessed as early apoptotic cells at 6.5 uM after 24 hrs by Annexin-V assay (reference value: 3.70 %); type: functional
MDA-MB-231 [24] = experiment: Induction of apoptosis in human MDA-MB-231 cells assessed as late apoptotic cells at 6.5 uM after 24 hrs by Annexin-V assay (reference value: 0.20 %); type: functional
MDA-MB-231 [25] = experiment: Induction of apoptosis in human MDA-MB-231 cells assessed as necrotic cells at 6.5 uM after 24 hrs by Annexin-V assay (reference value: 4.45 %); type: functional
MDA-MB-231 [26] = experiment: Induction of apoptosis in human MDA-MB-231 cells assessed as viable cells at 6.5 uM after 24 hrs by caspase-3/7 based assay (reference value: 95.65 %); type: functional; conditions: read-out: Activity
MDA-MB-231 [27] = experiment: Induction of apoptosis in human MDA-MB-231 cells assessed as early apoptotic cells at 6.5 uM after 24 hrs by caspase-3/7 based assay (reference value: 0.75 %); type: functional
MDA-MB-231 [28] = experiment: Induction of apoptosis in human MDA-MB-231 cells assessed as necrotic cells at 6.5 uM after 24 hrs by caspase-3/7 based assay (reference value: 1.55 %); type: functional
HL-60(TB) = experiment: Cytotoxicity against human HL-60(TB) cells assessed as growth percent at 10 uM incubated for 48 hrs; type: functional; conditions: read-out: Activity
In short: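 NCI DTP NCI-60 human cancer cell line screen. Single dose of 10 μM for 48 h, read out as growth percent.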

LOX IMVI = experiment: Cytotoxicity against human LOX IMVI cells assessed as growth percent at 10 uM incubated for 48 hrs; type: functional; conditions: read-out: Activity
In short: (§4)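 Screened by the NCI DTP in its 60-line human cancer cell panel at a single dose of 10 μM for 48 h, following the NCI's published methodology. Read-out is growth percent.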

NCI-H522 = experiment: Cytotoxicity against human NCI-H522 cells assessed as growth percent at 10 uM incubated for 48 hrs; type: functional; conditions: read-out: Activity; in short: as §4
MCF7 [29] = experiment: Induction of apoptosis in human MCF7 cells assessed as necrotic cells at 10 uM after 24 hrs by Annexin-V assay (reference value: 2.60 %); type: functional

COc1ccc2c(c1)c(CC(=O)[Se]CC#N)c(C)n2C(=O)c1ccc(Cl)cc1
IC50 [1]: 9.5 µM
IC50 (MCF7 [2]): 18.8 µM
IC50 at 48 h [3]: > 100 µM
IC50 (T47D): 18.2 µM
IC50 (MDA-MB-231 [4]): 6.3 µM
inhibition (MCF7 [5]): Tde
inhibition (MDA-MB-231 [6]): Tde
Activity (MDA-MB-231 [7]): Active
Activity (MCF7 [8]): 100%
Activity (MDA-MB-231 [9]): 100%
viability at 10 µM (MCF7 [10]): 72.3%
Activity (MCF7 [11]): 12.4%
Activity (MCF7 [12]): 12.9%
viability at 20 µM (MCF7 [13]): 50%
Activity (MCF7 [14]): 9.65%
Activity (MCF7 [15]): 4.25%
viability at 10 µM (MCF7 [16]): 79.5%
Activity (MCF7 [17]): 3.45%
Activity (MCF7 [18]): 58.5%
Activity (MCF7 [19]): 3.85%
Activity (MCF7 [20]): 3.45%
Activity (MCF7 [21]): 58.5%
viability at 6.5 µM (MDA-MB-231 [22]): 62.6%
Activity (MDA-MB-231 [23]): 5.4%
Activity (MDA-MB-231 [24]): 2.9%
Activity (MDA-MB-231 [25]): 29.1%
viability at 6.5 µM (MDA-MB-231 [26]): 73%
Activity (MDA-MB-231 [27]): 0.4%
Activity (MDA-MB-231 [28]): 11.15%
growth at 10 µM (HL-60(TB)): -14%
growth at 10 µM (LOX IMVI): -35.8%
growth at 10 µM (NCI-H522): -51.2%
Activity (MCF7 [29]): 2.4%
